In brackets after ≈: the same amount, converted by molar mass.
Columns and labels:
Assay type in all cases: functional, cell-based
MCF7 = test: Cytotoxicity against human MCF7 cells assessed as cell growth inhibition after 72 hrs by MTT assay; settings: MCF7, 72 h
In short: (§1)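 MTT growth assay in human cancer lines (MCF-7, HepG2, BGC-823, HeLa, A549), 72 h after treatment; 5-fluorouracil as reference. IC50 (μg/mL) taken as concentration giving 50% growth inhibition versus untreated control.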

HepG2 = test: Cytotoxicity against human HepG2 cells assessed as cell growth inhibition after 72 hrs by MTT assay; settings: HepG2, 72 h; in short: as §1
HeLa = test: Cytotoxicity against human HeLa cells assessed as cell growth inhibition after 72 hrs by MTT assay; in short: as §1
A549 = test: Cytotoxicity against human A549 cells assessed as cell growth inhibition after 72 hrs by MTT assay; settings: A549, 72 h; in short: as §1
[1] = Cytotoxicity against human BCG823 cells assessed as cell growth inhibition after 72 hrs by MTT assay; settings: BCG823, 72 h; in short: as §1

| SMILES | IC50 (MCF7) [µg/mL] | IC50 (HepG2) [µg/mL] | IC50 (HeLa) [µg/mL] | IC50 (A549) [µg/mL] | IC50 [1] [µg/mL] |
| --- | --- | --- | --- | --- | --- |
| CN(C(=O)NC(=O)c1c(F)cccc1F)c1nc(C(F)(F)F)c(C(=O)N/N=C/c2ccc(C(F)(F)F)cc2)s1 | 35.3 (≈ 61 µM) | 49.6 (≈ 85.6 µM) | 30.6 (≈ 52.8 µM) | 40.1 (≈ 69.2 µM) | 34.9 (≈ 60.2 µM) |
| CN(C(=O)NC(=O)c1ccc([N+](=O)[O-])cc1)c1nc(C(F)(F)F)c(C(=O)N/N=C/c2ccc([N+](=O)[O-])cc2)s1 | 9.24 (≈ 16.3 µM) | 12.3 (≈ 21.8 µM) | 8.42 (≈ 14.9 µM) | 8.98 (≈ 15.9 µM) | 7.45 (≈ 13.2 µM) |
| CN(C(=O)NC(=O)c1ccc(Cl)cc1Cl)c1nc(C(F)(F)F)c(C(=O)N/N=C/c2ccccc2C(F)(F)F)s1 | 9.12 (≈ 14.9 µM) | 10.7 (≈ 17.4 µM) | 9 (≈ 14.7 µM) | 15.3 (≈ 25 µM) | 5.73 (≈ 9.36 µM) |
| CN(C(=O)NC(=O)c1ccc(C(F)(F)F)cc1)c1nc(C(F)(F)F)c(C(=O)N/N=C/c2ccc(C(F)(F)F)cc2)s1 | > 100 | > 100 | > 100 | > 100 | > 100 |
| Cc1nc(N(C)C(=O)NC(=O)c2c(F)cccc2F)sc1C(=O)N/N=C/c1cccc(C(F)(F)F)c1 | 28.1 (≈ 53.6 µM) | 31.6 (≈ 60.1 µM) | 26.8 (≈ 51 µM) | 30.3 (≈ 57.7 µM) | 32.6 (≈ 62.1 µM) |
| CN(C(=O)NC(=O)c1ccc(Cl)cc1Cl)c1nc(C(F)(F)F)c(C(=O)N/N=C/c2ccc([N+](=O)[O-])cc2)s1 | 6.74 (≈ 11.4 µM) | 6.85 (≈ 11.6 µM) | 5.12 (≈ 8.69 µM) | 6.44 (≈ 10.9 µM) | 2.13 (≈ 3.61 µM) |
| CN(C(=O)NC(=O)c1ccccc1F)c1nc(C(F)(F)F)c(C(=O)N/N=C/c2cccc(C(F)(F)F)c2)s1 | 20.5 (≈ 36.6 µM) | 20.3 (≈ 36.2 µM) | 19.1 (≈ 34.1 µM) | 19.4 (≈ 34.6 µM) | 16.3 (≈ 29.1 µM) |
| CN(C(=O)NC(=O)c1ccc(F)c(F)c1)c1nc(C(F)(F)F)c(C(=O)N/N=C/c2ccc([N+](=O)[O-])cc2)s1 | 4.81 (≈ 8.64 µM) | 6.23 (≈ 11.2 µM) | 5.08 (≈ 9.13 µM) | 5.78 (≈ 10.4 µM) | 2.99 (≈ 5.37 µM) |
| CN(C(=O)NC(=O)c1c(F)cccc1F)c1nc(C(F)(F)F)c(C(=O)N/N=C/c2cccc(C(F)(F)F)c2)s1 | 21.8 (≈ 37.6 µM) | 27.9 (≈ 48.1 µM) | 21.6 (≈ 37.3 µM) | 27.6 (≈ 47.6 µM) | 25.9 (≈ 44.6 µM) |
| CN(C(=O)NC(=O)c1c(Cl)cccc1Cl)c1nc(C(F)(F)F)c(C(=O)N/N=C/c2ccccc2C(F)(F)F)s1 | 6.24 (≈ 10.2 µM) | 8.95 (≈ 14.6 µM) | 5.23 (≈ 8.54 µM) | 12 (≈ 19.6 µM) | 4.12 (≈ 6.73 µM) |
| CN(C(=O)NC(=O)c1cccc(C(F)(F)F)c1)c1nc(C(F)(F)F)c(C(=O)N/N=C/c2ccc(C(F)(F)F)cc2)s1 | 6.5 (≈ 10.6 µM) | 7.71 (≈ 12.6 µM) | 7.35 (≈ 12 µM) | 6.2 (≈ 10.1 µM) | 4.22 (≈ 6.9 µM) |
| CN(C(=O)NC(=O)c1ccc(Cl)cc1Cl)c1nc(C(F)(F)F)c(C(=O)N/N=C/c2cccc(C(F)(F)F)c2)s1 | 10.7 (≈ 17.5 µM) | 11.2 (≈ 18.3 µM) | 9.6 (≈ 15.7 µM) | 10.5 (≈ 17.2 µM) | 6.11 (≈ 9.98 µM) |
| Cc1nc(N(C)C(=O)NC(=O)c2c(F)cccc2F)sc1C(=O)N/N=C/c1ccc(C(F)(F)F)cc1 | 30.6 (≈ 58.2 µM) | > 100 | 40.5 (≈ 77.2 µM) | 60.4 (≈ 115 µM) | 65.5 (≈ 125 µM) |
| CN(C(=O)NC(=O)c1ccc(F)c(F)c1)c1nc(C(F)(F)F)c(C(=O)N/N=C/c2ccccc2C(F)(F)F)s1 | 8.21 (≈ 14.2 µM) | 10.4 (≈ 17.9 µM) | 9.24 (≈ 15.9 µM) | 6.96 (≈ 12 µM) | 3.66 (≈ 6.32 µM) |
| Cc1nc(N(C)C(=O)NC(=O)c2c(F)cccc2F)sc1C(=O)N/N=C/c1ccccc1F |  | > 100 |  |  |  |
| CN(C(=O)NC(=O)c1ccccc1)c1nc(C(F)(F)F)c(C(=O)N/N=C/c2cccc([N+](=O)[O-])c2)s1 | 15.4 (≈ 29.6 µM) | 14.3 (≈ 27.5 µM) | 11.2 (≈ 21.6 µM) | 20.7 (≈ 39.7 µM) | 13.6 (≈ 26.1 µM) |
| COc1cc(/C=N/NC(=O)c2sc(N(C)C(=O)NC(=O)c3c(F)cccc3F)nc2C)cc(OC)c1OC |  | > 100 |  |  |  |
| CN(C(=O)NC(=O)c1cccc(C(F)(F)F)c1)c1nc(C(F)(F)F)c(C(=O)N/N=C/c2cc(C(F)(F)F)cc(C(F)(F)F)c2)s1 | 6.08 (≈ 8.95 µM) | 5.38 (≈ 7.92 µM) | 5.34 (≈ 7.86 µM) | 8.2 (≈ 12.1 µM) | 5.23 (≈ 7.7 µM) |
| CN(C(=O)NC(=O)c1cccc(C(F)(F)F)c1)c1nc(C(F)(F)F)c(C(=O)N/N=C/c2cccc(C(F)(F)F)c2)s1 | 3.7 (≈ 6.05 µM) | 5.79 (≈ 9.47 µM) | 4.81 (≈ 7.87 µM) | 8.16 (≈ 13.3 µM) | 4.6 (≈ 7.52 µM) |
| Cc1nc(N(C)C(=O)NC(=O)c2c(F)cccc2F)sc1C(=O)N/N=C/c1ccccc1 |  | 54.3 (≈ 119 µM) |  |  |  |
| CN(C(=O)NC(=O)c1ccc([N+](=O)[O-])cc1)c1nc(C(F)(F)F)c(C(=O)N/N=C/c2cccc(C(F)(F)F)c2)s1 | 4.39 (≈ 7.46 µM) | 4.73 (≈ 8.04 µM) | 4.12 (≈ 7 µM) | 5.42 (≈ 9.21 µM) | 1.67 (≈ 2.84 µM) |
